Assay results taken from article PMC9272583 (European Journal of Medicinal Chemistry, 2022).
Where two headings read alike, the source gives them in different places.

Legend:
[1] = Parallel artificial membrane permeability assay; type: in vitro ADME; settings: PAMPA
SARS-CoV-2 M^pro [2] = target: T1, SARS-CoV-2 M^pro (Severe acute respiratory syndrome coronavirus 2, UniProt P0DTD1); test: SARS-CoV-2 Mpro fluorogenic; type: biochemical; settings: for time dependent inhibition: 12.5 μM; for competitive binding (Cheng-Prusoff plots): increasing substrate concentration; for inhibition at 50 µM: 0.25 h, read-out: SARS-CoV-2 M^pro % (50 μM)
SARS-CoV-2 M^pro [3] = target: T1, SARS-CoV-2 M^pro; test: Compound stability against SARS-CoV-2 Mpro; settings: 8 h of incubation in assay buffer, HPLC
DENV-2 protease = target: T2, DENV-2 protease (Dengue virus type 2, UniProt P29990); test: Compound stability against DENV-2 protease; settings: 8 h of incubation in DENV assay buffer, HPLC
T2 sequence (P29990 1476-1653 limits assumed): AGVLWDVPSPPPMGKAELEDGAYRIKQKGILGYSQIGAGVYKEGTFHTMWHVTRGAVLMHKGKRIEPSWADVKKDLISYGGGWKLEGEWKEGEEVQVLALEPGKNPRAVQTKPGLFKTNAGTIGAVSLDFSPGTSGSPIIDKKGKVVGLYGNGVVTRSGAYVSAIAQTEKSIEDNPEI

SARS-CoV-2 M^pro [4] = target: T1, SARS-CoV-2 M^pro; test: Dilution experiment; type: biochemical; settings: preincubated 100 μM for 2 h, diluted to 3 μM
SARS-CoV-2 M^pro [5] = target: T1, SARS-CoV-2 M^pro; test: SARS-CoV-2 Mpro Michaelis-Menten kinetics; type: biochemical; settings: Michaelis-Menten plot
DENV serotype 2 protease = DENV serotype 2 protease (Dengue virus type 2, UniProt P29990); test: DENV2 reporter gene assay; type: cell-based; settings: for inhibition at 12.5 µM: HeLa, 24 h, read-out: DENV2proHeLa % (12.5 μM)
DENV serotype 2 protease, sequence (P29990 1346-1475): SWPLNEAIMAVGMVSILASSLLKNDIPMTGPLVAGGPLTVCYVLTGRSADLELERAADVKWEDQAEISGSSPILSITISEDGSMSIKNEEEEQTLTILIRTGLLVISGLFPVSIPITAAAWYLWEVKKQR
DENV serotype 2 protease, sequence (P29990 1476-2093): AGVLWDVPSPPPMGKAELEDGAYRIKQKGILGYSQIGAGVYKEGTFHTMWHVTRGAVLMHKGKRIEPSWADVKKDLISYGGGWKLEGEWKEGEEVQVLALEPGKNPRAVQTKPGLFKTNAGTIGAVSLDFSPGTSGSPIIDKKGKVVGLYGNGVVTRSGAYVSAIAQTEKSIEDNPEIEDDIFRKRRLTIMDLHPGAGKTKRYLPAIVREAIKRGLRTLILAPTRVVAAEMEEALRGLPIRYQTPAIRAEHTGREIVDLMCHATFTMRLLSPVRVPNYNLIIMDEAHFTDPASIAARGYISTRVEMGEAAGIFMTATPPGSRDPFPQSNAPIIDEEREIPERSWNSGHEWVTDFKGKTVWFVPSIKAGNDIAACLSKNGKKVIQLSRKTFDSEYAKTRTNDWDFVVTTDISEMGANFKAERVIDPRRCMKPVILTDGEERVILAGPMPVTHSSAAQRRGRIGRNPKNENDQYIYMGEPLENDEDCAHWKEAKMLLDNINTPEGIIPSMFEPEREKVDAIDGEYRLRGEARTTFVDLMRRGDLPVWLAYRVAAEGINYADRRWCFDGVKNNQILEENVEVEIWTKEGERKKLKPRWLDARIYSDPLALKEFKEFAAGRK
Summary of the method: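 Stable DENV2proHeLa cells (DMEM, 10% heat-inactivated FCS, antibiotics) were seeded at 2 x 10^4 per well, dosed at once and incubated 24 h at 37 °C. Cells were lysed 15 min at room temperature, then coelenterazine (2.75 μM in PBS) was injected and luciferase read for 5 s. Triplicates; % inhibition vs untreated control. EC50 from a 4-parameter fit after background subtraction (cell-free wells).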

DENV serotype 2 = settings: DENV-2 titer reduction; cited from earlier work
DENV2proHeLa cells = test: Cytotoxicity in DENV2proHeLa cells; type: cell-based
Summary of the method: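 HeLa cells stably carrying the DENV2 protease reporter, kept in DMEM with 10% heat-inactivated FCS, penicillin and streptomycin. Cells were seeded at 2 x 10^4 per well and given compound dilutions straight away. Plates ran in parallel with the reporter assay for 24 h at 37 °C. Viability was read by CellTiter-Blue, with each concentration in triplicate.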

SARS-CoV-2 M^pro [6] = target: T1, SARS-CoV-2 M^pro; test: SARS-CoV-2 Mpro mass adduct measurement; type: binding; settings: ESI-TOF, 100 μM compound
Summary of the method: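 Test compound (100 μM) was incubated with active recombinant Mpro (3 μM; bacterially expressed, Ni-NTA then size-exclusion purified) in 50 mM Tris-HCl pH 7.4, 100 mM NaCl, 20% v/v ethylene glycol, 0.0016% Brij 58. Analysis was by LC-ESI-TOF MS on a C18 column: water/acetonitrile with 0.1% formic acid, 10→95% B over 4 min, 0.3 mL/min. Negative mode, Na-formate external calibration.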

[7] = read-out: DENV2proHeLa EC50, reporter gene assay in HeLa cells

N=C(N)Nc1ccc2c(c1)B(O)OC2 [Compound 4, 1-(1-Hydroxy-1,3-dihydrobenzo[c][1,2]oxaborol-6-yl)guanidine]
passive membrane permeability (in words) [1]: no permeability | Hill slope of dose-response curve (SARS-CoV-2 M^pro [2]): 1.15 ± 0.07

N=C(N)Nc1ccc(C(=O)Nc2ccc3c(c2)B(O)OC3)cc1 [Compound 8, 4-guanidino-N-(1-hydroxy-1,3-dihydrobenzo[c][1,2]oxaborol-6-yl)benzamide]
Hill slope of dose-response curve (SARS-CoV-2 M^pro [2]): 1.14 ± 0.07 | time dependent inhibition (SARS-CoV-2 M^pro [2]): no significant increase or decrease | competitive binding (Cheng-Prusoff plots) (SARS-CoV-2 M^pro [2]): do not show competitive binding | stability against SARS-CoV-2 M^pro (SARS-CoV-2 M^pro [3]): no cleavage

O=S(=O)(Nc1ccc2c(c1)B(O)OC2)c1ccc(Cl)cc1 [Compound 11, 4-Chloro-N-(1-hydroxy-1,3-dihydrobenzo[c][1,2]oxaborol-6-yl)benzenesulfonamide]
passive membrane permeability (in words) [1]: passive permeability

O=C(Nc1ccc2c(c1)B(O)OC2)c1ccc(Oc2ccccc2)cc1 [Compound 15, N-(1-Hydroxy-1,3-dihydrobenzo[c][1,2]oxaborol-6-yl)-4-phenoxybenzamide]
passive membrane permeability (in words) [1]: passive permeability | stability against DENV-2 protease (DENV-2 protease): no decrease in the compound AUC

O=C(Nc1ccc2c(c1)B(O)OC2)c1ccccc1OCc1ccccc1 [Compound 17, 2-(Benzyloxy)-N-(1-hydroxy-1,3-dihydrobenzo[c][1,2]oxaborol-6-yl)benzamide]
passive membrane permeability (in words) [1]: passive permeability

O=C(Nc1ccc2c(c1)B(O)OC2)c1cccc(OCc2ccccc2)c1 [Compound 18, 3-(Benzyloxy)-N-(1-hydroxy-1,3-dihydrobenzo[c][1,2]oxaborol-6-yl)benzamide]
passive membrane permeability (in words) [1]: passive permeability | reversibility of binding (SARS-CoV-2 M^pro [4]): reversible | inhibition mode (SARS-CoV-2 M^pro [5]): mixed inhibition mode | Hill slope of dose-response curve (SARS-CoV-2 M^pro [2]): 1.39 ± 0.16 | time dependent inhibition (SARS-CoV-2 M^pro [2]): no significant increase or decrease | competitive binding (Cheng-Prusoff plots) (SARS-CoV-2 M^pro [2]): do not show competitive binding | stability against SARS-CoV-2 M^pro (SARS-CoV-2 M^pro [3]): no cleavage | stability against DENV-2 protease (DENV-2 protease): no decrease in the compound AUC

O=C(Nc1ccc2c(c1)B(O)OC2)c1ccc(OCc2ccc(Cl)cc2)cc1 [Compound 20, 4-((4-Chlorobenzyl)oxy)-N-(1-hydroxy-1,3-dihydrobenzo[c][1,2]oxaborol-6-yl)benzamide]
passive membrane permeability (in words) [1]: passive permeability | stability against DENV-2 protease (DENV-2 protease): no decrease in the compound AUC

O=C(Nc1cccc(C(=O)Nc2ccc3c(c2)B(O)OC3)c1)c1ccccc1 [Compound 23, 3-Benzamido-N-(1-hydroxy-1,3-dihydrobenzo[c][1,2]oxaborol-6-yl)benzamide]
stability against SARS-CoV-2 M^pro (SARS-CoV-2 M^pro [3]): no cleavage

O=C(Nc1cccc(B(O)O)c1)c1cccc(OCc2ccccc2)c1 [Compound 26, (3-(3-(Benzyloxy)benzamido)phenyl)boronic acid]
passive membrane permeability (in words) [1]: passive permeability

O=C(Nc1ccc2c(c1)B(O)OC2)c1cccc(OCc2ccccc2)n1 [Compound 28, 6-(Benzyloxy)-N-(1-hydroxy-1,3-dihydrobenzo[c][1,2]oxaborol-6-yl)picolinamide]
inhibition at 12.5 µM (DENV serotype 2 protease): 85.2 ± 4.1% | EC50 (DENV serotype 2 protease; [7]): 2500 ± 200 nM | inhibition at 50 µM (SARS-CoV-2 M^pro [2]): 55.5 ± 7%

Cc1cccc(COc2cccc(C(=O)Nc3ccc4c(c3)B(O)OC4)c2)c1 [Compound 29, N-(1-Hydroxy-1,3-dihydrobenzo[c][1,2]oxaborol-6-yl)-3-((3-methylbenzyl)oxy)benzamide]
EC50 (DENV serotype 2 protease): 1100 ± 100 nM | inhibition at 12.5 µM (DENV serotype 2 protease): 90 ± 0.9% | inhibition at 50 µM (SARS-CoV-2 M^pro [2]): 45.7 ± 6.3%

COc1cccc(COc2cccc(C(=O)Nc3ccc4c(c3)B(O)OC4)c2)c1 [Compound 30, N-(1-Hydroxy-1,3-dihydrobenzo[c][1,2]oxaborol-6-yl)-3-((3-methoxybenzyl)oxy)benzamide]
EC50 (DENV serotype 2 protease): 2900 ± 300 nM | inhibition at 12.5 µM (DENV serotype 2 protease): 80.4 ± 2% | inhibition at 50 µM (SARS-CoV-2 M^pro [2]): 43.4 ± 9.1%

N#Cc1ccc(COc2cccc(C(=O)Nc3ccc4c(c3)B(O)OC4)c2)cc1 [Compound 31, 3-((4-Cyanobenzyl)oxy)-N-(1-hydroxy-1,3-dihydrobenzo[c][1,2]oxaborol-6-yl)benzamide]
passive membrane permeability (in words) [1]: passive permeability | EC50 (DENV serotype 2 protease): 4100 ± 200 nM | inhibition at 12.5 µM (DENV serotype 2 protease): 82.2 ± 3.7% | inhibition at 50 µM (SARS-CoV-2 M^pro [2]): 31.7 ± 3.6%

O=C(Nc1ccc2c(c1)B(O)OC2)c1cccc(OCc2ccc(Cl)cc2)c1 [Compound 32, 3-((4-Chlorobenzyl)oxy)-N-(1-hydroxy-1,3-dihydrobenzo[c][1,2]oxaborol-6-yl)benzamide]
EC50 (DENV serotype 2 protease): 2400 ± 200 nM | inhibition at 12.5 µM (DENV serotype 2 protease): 83.6 ± 1.7% | stability against DENV-2 protease (DENV-2 protease): no decrease in the compound AUC

O=C(Nc1ccc2c(c1)B(O)OC2)c1cccc(OCc2c(Cl)cccc2Cl)c1 [Compound 33, 3-((2,6-Dichlorobenzyl)oxy)-N-(1-hydroxy-1,3-dihydrobenzo[c][1,2]oxaborol-6-yl)benzamide]
passive membrane permeability (in words) [1]: passive permeability | inhibition at 12.5 µM (DENV serotype 2 protease): 85.6 ± 4.3% | EC50 (DENV serotype 2 protease; [7]): 540 ± 50 nM

O=C(Nc1ccc2c(c1)B(O)OC2)c1cccc(OCC2CCCCC2)c1 [Compound 34, 3-(Cyclohexylmethoxy)-N-(1-hydroxy-1,3-dihydrobenzo[c][1,2]oxaborol-6-yl)benzamide]
EC50 (DENV serotype 2 protease): 3400 ± 500 nM

CCCCCC(=O)NC(C(=O)NCc1ccc(NC(=N)N)cc1)c1ccc(OCc2ccccc2)cc1 (centres unmarked) [NK-189, reference compound]
antiviral activity of the reference substance (DENV serotype 2): 0.89 µM | DENV2proHeLa % (12.5 μM) (DENV serotype 2 protease; inhibitor 12.5 μM, reporter gene assay in HeLa cells): 79.3 ± 9.7% | EC50 (DENV serotype 2 protease; [7]): 600 ± 100 nM | CC50 (DENV2proHeLa cells): > 50000 nM

CC(C)(C)NC(=O)N[C@H](C(=O)N1C[C@H]2[C@@H]([C@H]1C(=O)NC(CC1CCC1)C(=O)C(N)=O)C2(C)C)C(C)(C)C (some centres unmarked) [boceprevir]
mass adducts with SARS-CoV-2 M^pro (SARS-CoV-2 M^pro [6]): adducts were found
